Active and inactive are the calls of the source. The calls are words filed in the database; no cut-off is given here.
Experiments:
[1] = biological target: T1, Androgen receptor (Homo sapiens) (UniProt P10275); assay: Inhibition of androgen receptor in R1881-stimulated (R)-bicalutamide-resisitant human LNCAP cells assessed as reduction in PSA mRNA level at 20 uM after 24 hrs by RT-PCR analysis; assay type: cell-based
T1 sequence (whole entry): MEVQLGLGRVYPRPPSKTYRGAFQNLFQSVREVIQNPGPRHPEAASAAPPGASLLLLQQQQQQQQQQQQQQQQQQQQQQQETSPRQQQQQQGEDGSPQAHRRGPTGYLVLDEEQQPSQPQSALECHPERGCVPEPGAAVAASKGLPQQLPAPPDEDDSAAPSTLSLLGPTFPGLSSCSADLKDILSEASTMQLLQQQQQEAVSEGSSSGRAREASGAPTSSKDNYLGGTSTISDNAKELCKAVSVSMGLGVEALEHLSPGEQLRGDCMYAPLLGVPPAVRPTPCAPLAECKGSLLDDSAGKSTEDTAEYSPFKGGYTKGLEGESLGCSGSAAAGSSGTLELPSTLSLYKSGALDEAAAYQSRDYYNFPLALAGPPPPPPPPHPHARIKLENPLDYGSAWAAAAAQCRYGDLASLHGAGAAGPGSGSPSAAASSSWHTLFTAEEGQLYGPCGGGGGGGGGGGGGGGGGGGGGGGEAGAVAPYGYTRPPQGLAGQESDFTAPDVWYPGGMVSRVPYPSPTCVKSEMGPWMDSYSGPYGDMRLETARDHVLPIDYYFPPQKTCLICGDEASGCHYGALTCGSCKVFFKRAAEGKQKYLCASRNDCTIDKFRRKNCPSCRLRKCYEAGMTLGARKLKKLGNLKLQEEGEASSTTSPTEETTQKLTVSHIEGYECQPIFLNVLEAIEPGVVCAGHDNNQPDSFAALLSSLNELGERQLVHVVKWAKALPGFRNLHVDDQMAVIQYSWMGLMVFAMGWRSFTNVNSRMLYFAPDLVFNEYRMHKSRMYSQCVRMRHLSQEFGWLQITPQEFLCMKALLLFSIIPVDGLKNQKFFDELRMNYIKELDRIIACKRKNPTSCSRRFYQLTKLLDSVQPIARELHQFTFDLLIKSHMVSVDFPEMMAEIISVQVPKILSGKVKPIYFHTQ
How it was run: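 LNCaP or LNCaP-Rbic cells (Rbic kept in 20 μM bicalutamide), 24 h after seeding, stimulated with 10 nM R1881 and treated 24 h with 10 or 20 μM compound. PSA mRNA measured by SYBR Green real-time RT-PCR in triplicate reactions, normalized to GAPDH and HPRT, expressed as fold over untreated. Two independent experiments.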

[2] = Inhibition of cell survival in human VCaP cells after 144 hrs by TUNEL assay; assay type: cell-based
How it was run: (§1)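 Cells treated 144 h starting 24 h after seeding. Fixed in 1% paraformaldehyde then 70% ethanol, labeled with TUNEL mix (TdT, FITC-dUTP) for 60 min at 37 °C, counterstained with propidium iodide/RNase, and analyzed by flow cytometry for % apoptotic cells. For LNCaP and LNCaP-AR, compounds at 20 μM, three independent experiments.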

[3] = biological target: T1, Androgen receptor (Homo sapiens); assay: Inhibition of androgen receptor in human LNCAP cells assessed as reduction in PSA mRNA level at 0.5 to 20 uM after 24 hrs by RT-PCR analysis; assay type: cell-based
[4] = Cytotoxicity against african green monkey COS7 cells; assay type: cell-based; details: chlorocebus aethiops, cos-7
LNCaP [5] = assay: Inhibition of R1881-induced migration of human LNCAP cells at 10 uM by transwell assay; assay type: functional, cell-based
How it was run: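 Quiescent LNCaP cells on collagen-coated transwell filters, 24 h after seeding, treated with 10 nM R1881 ± 10 μM compound. Migrated cells stained with Hoechst and counted by fluorescence microscopy; data given as relative increase in migrated cells.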

CWR22R = assay: Inhibition of cell survival in human CWR22Rv1 cells after 144 hrs by TUNEL assay; assay type: functional, cell-based; details: 22Rv1, 144 h
[6] = Inhibition of R1881-induced DNA synthesis in Androgen receptor-negative human DU145 cells at 10 to 20 uM after 18 hrs by BrdU incorporation assay; assay type: cell-based; details: du-145, 18 h
VCaP [7] = assay: Antitumor activity against human VCaP cells xenografted in CD-1 nu/nu mouse assessed as tumor regression at 10 mg/kg, po for 4 consecutive weeks starting on day 35 of tumor implantation measured after 60 days; assay type: functional, organism-based; design: dose 10 mg/kg
How it was run: (§2)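 Male CD-1 nu/nu mice, 5–6 weeks old, injected s.c. in the flank with 10⁶ VCaP cells in 50% Matrigel/50% serum-free medium. When tumors reached 50–100 mg, mice were randomized, 5 per group. Daily oral gavage at 10 mg/kg for 4 weeks in 80% PEG-400/20% Tween-80; controls got vehicle. Tumor weight from caliper (a×b²/2) three times weekly; body weight monitored.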

[8] = biological target: T1, Androgen receptor (Homo sapiens); assay: Inhibition of androgen receptor in R1881-stimulated human LNCAP cells assessed as reduction in PSA mRNA level at 0.5 to 20 uM after 24 hrs by RT-PCR analysis; assay type: cell-based
Mus musculus = assay: Toxicity in human VCaP cells xenografted CD-1 nu/nu mouse assessed as body weight loss at 10 mg/kg, po for 4 consecutive weeks starting on day 35 of tumor implantation measured up to 100 days; assay type: organism-based; design: dose 10 mg/kg, route oral; details: in vivo, 2400 h; how it was run: as §2
VCaP [9] = assay: Antitumor activity against human VCaP cells xenografted in CD-1 nu/nu mouse assessed as tumor regression at 10 mg/kg, po for 4 consecutive weeks starting on day 35 of tumor implantation measured after 100 days; assay type: functional, organism-based; design: dose 10 mg/kg; how it was run: as §2
[10] = Cytotoxicity against human PC3 cells after 144 hrs by SRB assay; assay type: cell-based; details: pc-3, 144 h
How it was run: (§3)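 Cells exposed for 144 h starting 24 h after seeding, 5000 cells/well. SRB assay with OD read at 490 nm. Growth inhibition calculated as (ODtreated−ODzero)/(ODcontrol−ODzero)×100; OD below ODzero counted as cell killing. Octuplicate wells, three independent experiments; IG50 and LC50 taken from this calculation.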

LNCaP [11] = assay: Induction of apoptosis in human LNCAP cells expressing mutant androgen receptor at 20 uM after 144 hrs by TUNEL assay; assay type: cell-based; how it was run: as §1
DU-145 = assay: Cytotoxicity against human DU145 cells after 144 hrs by SRB assay; assay type: cell-based; details: du-145, 144 h; how it was run: as §3
[12] = biological target: T1, Androgen receptor (Homo sapiens); assay: Effect on nuclear import of wild-type human androgen receptor expressed in COS7 cells at 10 uM after 1 hr by immunofluorescence analysis; assay type: cell-based; details: COS-7
How it was run: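 Cos-7 cells on coverslips made quiescent, transfected with 1 μg pSG5-hAR, then stimulated with 10 nM R1881 for 60 min ± compounds. AR detected by immunofluorescence with anti-C19 antibody and Texas red secondary; nuclei stained with Hoechst.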

LNCaP [13] = assay: Inhibition of cell survival in (R)-bicalutamide-resisitant human LNCAP cells after 144 hrs by TUNEL assay; assay type: cell-based; how it was run: as §1
[14] = biological target: T1, Androgen receptor (Homo sapiens); assay: Displacement of [3H]R1881 from androgen receptor in human LNCAP cells at 1 uM after 24 hrs by liquid scintillation counting; assay type: cell-based
[15] = biological target: T1, Androgen receptor (Homo sapiens); assay: Displacement of [3H]R1881 from androgen receptor in human LNCAP cells at 2 uM after 24 hrs by liquid scintillation counting; assay type: cell-based
LNCaP [16] = assay: Cytotoxicity against human LNCAP cells expressing mutant androgen receptor assessed as reduction in cell viability; assay type: cell-based
LNCaP [17] = assay: Inhibition of R1881-induced migration of human LNCAP cells at 10 uM after 24 hrs by wound-healing assay; assay type: functional, cell-based
How it was run: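 Confluent quiescent LNCaP monolayers scratched, washed, and given 10 nM R1881 ± 10 μM compound for 24 h. Wound closure assessed from phase-contrast images; four experiments.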

[18] = Growth inhibition of human LNCaP-AR cells expressing wild-type androgen receptor after 144 hrs by SRB assay; assay type: functional; how it was run: as §3
LNCaP [19] = assay: Growth inhibition of (R)-bicalutamide-resisitant human LNCAP cells after 144 hrs by SRB assay; assay type: functional; how it was run: as §3
LNCaP-AR = assay: Induction of apoptosis in human LNCaP-AR cells expressing wild-type androgen receptor at 20 uM after 144 hrs by TUNEL assay; assay type: functional; how it was run: as §1
[20] = Growth inhibition of human VCaP cells after 144 hrs by SRB assay; assay type: functional; how it was run: as §3
LNCaP [21] = assay: Inhibition of R1881-induced DNA synthesis in human LNCAP cells at 10 to 20 uM after 18 hrs by BrdU incorporation assay; assay type: functional, cell-based
How it was run: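 Quiescent LNCaP cells on coverslips treated 18 h with 10 nM R1881 ± compound (10 or 20 μM), then pulsed with 100 μM BrdU. Incorporation scored by anti-BrdU immunofluorescence as % of total nuclei.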

LNCaP [22] = assay: Effect on cell migration in serum-stimulated human LNCAP cells by transwell assay; assay type: ADME, cell-based
LNCaP [23] = assay: Growth inhibition of human LNCAP cells expressing mutant androgen receptor after 144 hrs by SRB assay; assay type: cell-based; details: Homo sapiens, LNCaP, read-out: GI50; how it was run: as §3

For N#Cc1ccc(C[C@](O)(CS(=O)(=O)c2ccc(F)cc2)C(=O)Nc2ccc(C#N)c(C(F)(F)F)c2)cc1, the inhibition [1] was “Active”, the Activity [2] was “Non-toxic” and the inhibition [3] was “Active”. For the same compound, the Activity [4] was “Non-toxic”, the inhibition (LNCaP [5]) was “Active” and the IC50 (CWR22R) was 5 µM. The Activity [6] was “Non-toxic”, the Activity (VCaP [7]) was “Active” and the inhibition [8] was “inactive”. For the same compound, the Activity (Mus musculus) was “Non-toxic”, the Activity (VCaP [9]) was “Active” and the Activity [10] was “Non-toxic”. The Activity (LNCaP [11]) was “Non-toxic”, the Activity (DU-145) was “Non-toxic” and the Activity [12] was “inactive”. The Activity (LNCaP [13]) was “Non-toxic”, the inhibition [14] was 60% and the inhibition [15] was 65%. For the same compound, the Activity (LNCaP [16]) was “Non-toxic”, the inhibition (LNCaP [17]) was “Active” and the GI50 [18] was 4.9 µM. The GI50 (LNCaP [19]) was 6.43 µM, the Activity (LNCaP-AR) was “inactive” and the GI50 [20] was 1.42 µM. For the same compound, the inhibition (LNCaP [21]) was “Active”, the Activity (LNCaP [22]) was “Non-toxic” and the GI50 (LNCaP [23]) was 1.6 µM.

From ChEMBL document CHEMBL3351536, “A new avenue toward androgen receptor pan-antagonists: C2 sterically hindered substitution of hydroxy-propanamides” (J Med Chem, 2014)
